Results published in ChEMBL document CHEMBL4376884, “Toward a Rational Design of Polyamine-Based Zinc-Chelating Agents for Cancer Therapies” (J Med Chem, 2020).
Activity calls are given as the source filed them. The calls are words filed in the database; no cut-off is given here.

How the values were obtained:
PC-3 [1] = assay: Antiproliferative activity against human PC3 cells assessed as reduction in cell viability at 10 uM incubated for 48 hrs in presence of Fe3+ ion by MTT assay; assay type: functional, cell-based
Method in brief: (§1)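 LN229 and PC3 cells plated, then 24 h later given 10 µM compound with or without 15 µM ZnCl2, CuCl2, FeCl2 or FeCl3 for 48 h. Medium replaced, MTT (12 mM solution) added for 4 h, formazan dissolved in DMSO, absorbance read at 540 nm. Percent viable versus untreated; mean ± SD of three experiments in triplicate.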

[2] = Metal chelating activity assessed as Zn2+-compound complex formation by measuring stability constant for ZnL(OH) using pre-Zn2+-complexed compound (ZnL) in 0.15M NaCl and hydroalcoholic solutions (H2O/EtOH 70:30) at 298.1K by potentiometric titration analysis
Method in brief: (§2)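 Glass-electrode potentiometric titration with an Ag/AgCl reference in saturated KCl. The electrode was calibrated as an [H+] probe against standardized HCl with CO₂-free NaOH, using Gran's method (pKw 13.73(1)). Range was pH 2.0–11.0, with metal and ligand at 1×10⁻³ to 5×10⁻³ M in 1:1 ratio. At least two curves per compound were merged and fitted with HYPERQUAD.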

SW-620 = assay: Antiproliferative activity against human SW620 cells assessed as reduction in cell viability at 10 uM incubated for 48 hrs by cell titer-glo assay; assay type: functional, cell-based
Method in brief: (§3)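 Cells plated and treated 24 h later with 10 µM compound for 48 h; viable cells quantified by CellTiter-Glo ATP luminescence. Expressed as percentage of viable cells relative to untreated; mean ± SD of three independent experiments, each in triplicate.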

PC-3 [3] = assay: Induction of apoptosis in human PC3 cells assessed as early apoptotic cells at 10 uM incubated for 72 hrs by annexin V-FITC and propidium iodide staining based flow cytometry analysis (reference value: 0.24 %); assay type: functional
PC-3 [4] = assay: Cell cycle arrest in human PC3 cells assessed as cell accumulation at S phase at 10 uM incubated for 24 hrs by propidium iodide staining based flow cytometry analysis relative to control; assay type: functional
PC-3 [5] = assay: Induction of apoptosis in human PC3 cells assessed as increase in early and late apoptotic cells at 10 uM incubated for 72 hrs by annexin V-FITC and propidium iodide staining based flow cytometry analysis relative to control; assay type: functional
[6] = Metal chelating activity assessed as Zn2+-compound complex formation by measuring stability constant for ZnL in 0.15M NaCl and hydroalcoholic solutions (H2O/EtOH 70:30) at 298.1K by potentiometric titration analysis; method in brief: as §2
LN-229 [7] = assay: Induction of cellular senescence in human LN229 cells assessed as wider cells at 10 uM incubated for 24 hrs by phase contrast microscopy; assay type: functional, cell-based
Method in brief: (§4)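 LN229 and PC3 cells, 12×10^4 per well in 6-well plates, treated with 10 µM compound for 24 h. Senescence-associated β-gal staining: fixed in 2% formaldehyde/0.2% glutaraldehyde for 10 min at RT, stained with 1 mg/mL X-gal at 37 °C for 24 h without CO2. Blue cells counted in at least 10 fields at 10x and given as percent of total; four independent experiments. Morphology viewed by phase contrast at ×100.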

PC-3 [8] = assay: Induction of cellular senescence in human PC3 cells assessed as larger volume of cell at 10 uM incubated for 24 hrs by phase contrast microscopy; assay type: functional, cell-based; method in brief: as §4
LN-229 [9] = assay: Antiproliferative activity against human LN229 cells assessed as reduction in cell viability at 10 uM incubated for 48 hrs in presence of Cu2+ ion by MTT assay; assay type: functional, cell-based; method in brief: as §1
JeKo-1 = assay: Induction of apoptosis in human JeKo1 cells assessed as increase in caspase-3/7 activation at 10 uM incubated for 48 hrs by luminometric caspase-glo 3/7 assay; assay type: functional, cell-based
Method in brief: (§5)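 Cells in RPMI or DMEM with 10% heat-inactivated FBS and penicillin/streptomycin, 37 °C, 5% CO2, treated with 10 µM compound for 48 h. Caspase-3 and caspase-7 activity read by luminescent Caspase-Glo 3/7 assay, reported as fold induction over untreated cells; mean ± SD of three independent experiments, each in triplicate.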

[10] = Metal chelating activity assessed as Zn2+-compound complex formation by measuring stability constant for ZnL(OH) in 0.15M NaCl and hydroalcoholic solutions (H2O/EtOH 70:30) at 298.1K by potentiometric titration analysis; method in brief: as §2
PC-3 [11] = assay: Induction of apoptosis in human PC3 cells assessed as increase in caspase-3/7 activation at 10 uM incubated for 48 hrs by luminometric caspase-glo 3/7 assay; assay type: functional, cell-based; method in brief: as §5
LN-229 [12] = assay: Cell cycle arrest in human LN229 cells assessed as cell accumulation at S phase at 10 uM incubated for 48 hrs by propidium iodide staining based flow cytometry analysis relative to control; assay type: functional
SW480 = assay: Antiproliferative activity against human SW480 cells assessed as reduction in cell viability at 10 uM incubated for 48 hrs by cell titer-glo assay; assay type: functional, cell-based; method in brief: as §3
PC-3 [13] = assay: Induction of cellular senescence in human PC3 cells assessed as increase in beta-gal-positive cells at 10 uM incubated for 24 hrs by X-Gal staining based microscopic assay relative to control; assay type: functional; method in brief: as §4
Jurkat [14] = assay: Induction of apoptosis in human Jurkat cells assessed as increase in caspase-3/7 activation at 10 uM incubated for 48 hrs by luminometric caspase-glo 3/7 assay; assay type: functional, cell-based; method in brief: as §5
Homo sapiens = species on record: Homo sapiens; assay: Antiproliferative activity against human SP53 cells assessed as reduction in cell viability at 10 uM incubated for 48 hrs by cell titer-glo assay; assay type: functional, cell-based; method in brief: as §3
Jurkat [15] = assay: Cell cycle arrest in human Jurkat cells assessed as increase in cell accumulation at G0/G1 phase at 10 uM incubated for 24 hrs by propidium iodide staining based flow cytometry analysis; assay type: functional
[16] = Metal chelating activity assessed as Zn2+-compound complex formation by measuring stability constant for ZnL(OH) in 0.15M NaCl at 298.1K by potentiometric titration analysis; method in brief: as §2
[17] = Metal chelating activity assessed as Zn2+-compound complex formation by measuring stability constant for ZnL in 0.15M NaCl at 298.1K by potentiometric titration analysis; method in brief: as §2
[18] = Metal chelating activity assessed as Zn2+-compound complex formation by measuring stability constant for ZnHL using pre-Zn2+-complexed compound (ZnL) in 0.15M NaCl at 298.1K by potentiometric titration analysis; method in brief: as §2
[19] = Metal chelating activity assessed as Zn2+-compound complex formation by measuring stability constant for ZnHL in 0.15M NaCl at 298.1K by potentiometric titration analysis; method in brief: as §2
[20] = Metal chelating activity assessed as Zn2+-compound complex formation by measuring stability constant for ZnL(OH) using pre-Zn2+-complexed compound (ZnL) in 0.15M NaCl at 298.1K by potentiometric titration analysis; method in brief: as §2

SMILES	Activity (PC-3 [1])	Activity (SW-620)	Activity (PC-3 [3])	Activity (PC-3 [4])	fold change (FC) (PC-3 [5])	Activity (LN-229 [7])	Activity (PC-3 [8])	Activity (LN-229 [9])	Activity (JeKo-1)	Activity (PC-3 [11])	Activity (LN-229 [12])	Activity (SW480)	Activity (PC-3 [13])	Activity (Jurkat [14])	Activity (Homo sapiens)	Activity (Jurkat [15])	other results
CN(CCNCc1ccccn1)CCNCc1ccccn1	Active	Active	14.27%	9.2%	30	Active	Active	inactive	Active	Active	13.5%	Active	Active	Active	Active	Active	log K [2]: -10.6; log K [6]: 13.4; log K [10]: 2.81
c1ccc(CNCCN(CCNCc2ccccn2)Cc2ccc3ccccc3c2)nc1	Active	Active	14.7%	8.9%	30	Active	Active	inactive	Active	Active	10.8%	Active	50%	Active	Active	Active	log K [16]: 2.25; log K [17]: 13; log K [18]: 3.65; log K [19]: 16.7; log K [20]: -10.8
